{"data": "Assay results gathered from unrelated publications", "Sterol carrier protein 2": "Sterol carrier protein 2 (Aedes aegypti, UniProt Q86PR3)", "DRD1": "D(1A) dopamine receptor (DRD1, Homo sapiens, UniProt P21728)", "BCHE": "Cholinesterase (BCHE, Equus caballus, UniProt P81908)", "note": "Compare with care: the assays were run in different laboratories."}
{"Compound": "COc1cc(/C=C2\\CCC/C(=C\\c3cc(OC)c(OC)c(OC)c3)C2=O)cc(OC)c1OC", "target": "Sterol carrier protein 2", "assay": "ligand displacement, fluorescence", "measurement": "EC50", "value": "12.1 µM"}
{"Compound": "CNC[C@H](O)c1cccc(O)c1", "target": "DRD1", "assay": "cAMP, agonist, TR-FRET", "measurement": "EC50", "value": "2.8 µM"}
{"Compound": "O=c1c(O)c(-c2ccc(O[C@@H]3O[C@H](CO)[C@@H](O)[C@H](O)[C@H]3O)c(O)c2)oc2cc(O)cc(O)c12", "target": "BCHE", "assay": "enzyme activity, inhibitor", "measurement": "Ki", "value": "0.0281 µM"}
{"Compound": "N[C@H]1C[C@@H](CO)[C@H](c2ccc(-c3cc(C(=O)O)cc4cc(-c5ccc(C(F)(F)F)cc5)ccc34)cc2)C1", "target": "DRD1", "assay": "cell-free assay, radioligand", "measurement": "Ki", "value": "1.4 to 2.2 µM"}
{"Compound": "CC=C1[C@H]2C=C(C)C[C@]1(N(C)C)c1ccc(=O)[nH]c1C2", "target": "BCHE", "assay": "enzyme activity, inhibitor, Ellman", "measurement": "IC50", "value": "224 µM"}
{"Compound": "O=S(=O)(O)c1ccc(-c2c3nc(c(-c4ccc(S(=O)(=O)O)cc4)c4ccc([nH]4)c(-c4ccc(S(=O)(=O)O)cc4)c4nc(c(-c5ccc(S(=O)(=O)O)cc5)c5ccc2[nH]5)C=C4)C=C3)cc1", "target": "Galectin-7 (LGALS7, Homo sapiens, UniProt P47929)", "assay": "binding", "measurement": "Kd", "value": "9.5 µM"}
{"Compound": "CC(CCc1ccc(O)cc1)NCCc1ccc(O)c(O)c1 (stereo not drawn)", "target": "DRD1", "assay": "cAMP, agonist, TR-FRET", "measurement": "EC50", "value": "13 µM"}
{"Compound": "C[C@H]1c2c[nH]c3cccc(c23)S[C@H]1C(=O)O", "target": "trpS (Geobacillus stearothermophilus, UniProt P00953)", "assay": "binding, ITC", "measurement": "Kd", "value": "3.1 µM"}
{"Compound": "O=c1c(O)c(-c2ccc(O)c(O)c2)oc2cc(O)cc(O)c12", "target": "Sterol carrier protein 2", "assay": "ligand displacement", "measurement": "EC50", "value": "18.4 µM"}
{"Compound": "CN(C)C(=O)COC(=O)c1cc(-c2ccc([C@H]3C[C@H]4C[C@@H]3CN4)cc2)c2ccc(-c3ccc(C(F)(F)F)cc3)cc2c1", "target": "DRD1", "assay": "cell-free assay, radioligand", "measurement": "Ki", "value": "1.4 to 2.2 µM"}
{"Compound": "CNc1nc(C#Cc2ccc(Cl)s2)nc2c1ncn2[C@@H]1O[C@H](C(=O)OC)[C@@H](O)[C@H]1O", "target": "Sodium-dependent serotonin transporter (SLC6A4, Homo sapiens, UniProt P31645)", "assay": "ligand displacement, radioligand", "setting": "cell membranes", "measurement": "Ki", "value": "> 10 µM"}
{"Compound": "CC=C1[C@H]2C=C(C)C[C@]1(N(C)C)c1ccc(OC)nc1C2", "target": "BCHE", "assay": "enzyme activity, inhibitor, Ellman", "measurement": "IC50", "value": "1350 µM"}
